In ChEMBL document CHEMBL4017446, “Discovery of (2-aminophenyl)methanol as a new molecular chaperone that rescues the localization of P123S mutant pendrin stably expressed in HEK293 cells” (Bioorg Med Chem, 2017) one finds IC50, Activity and Ratio data, which are given here for 22 molecules.

Structures are written as SMILES. pIC50: −log10 of the molar value. Active and inactive are the calls of the source. No cut-off for these calls is given here.

Data set [1] concerns HEK293. In words: Cytotoxicity against HEK293 cells harboring pendrin P123S mutant after 72 hrs by MTT assay. The following applies: Homo sapiens, HEK293, 72 h. The class given is cell-based. The essentials:
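Stable P123S pendrin HEK293 cells were seeded at 5 × 10^4 cells/well and preincubated 12 h at 37 °C. Cells were then exposed to compound at various concentrations in RPMI-1640 for 72 h. Viability was measured by MTT, and IC50 was taken from semilogarithmic dose-response plots. Triplicate experiments.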

Data set [2] has as its system T1, Pendrin (Homo sapiens), O43511 [P123S].
T1 sequence (whole entry): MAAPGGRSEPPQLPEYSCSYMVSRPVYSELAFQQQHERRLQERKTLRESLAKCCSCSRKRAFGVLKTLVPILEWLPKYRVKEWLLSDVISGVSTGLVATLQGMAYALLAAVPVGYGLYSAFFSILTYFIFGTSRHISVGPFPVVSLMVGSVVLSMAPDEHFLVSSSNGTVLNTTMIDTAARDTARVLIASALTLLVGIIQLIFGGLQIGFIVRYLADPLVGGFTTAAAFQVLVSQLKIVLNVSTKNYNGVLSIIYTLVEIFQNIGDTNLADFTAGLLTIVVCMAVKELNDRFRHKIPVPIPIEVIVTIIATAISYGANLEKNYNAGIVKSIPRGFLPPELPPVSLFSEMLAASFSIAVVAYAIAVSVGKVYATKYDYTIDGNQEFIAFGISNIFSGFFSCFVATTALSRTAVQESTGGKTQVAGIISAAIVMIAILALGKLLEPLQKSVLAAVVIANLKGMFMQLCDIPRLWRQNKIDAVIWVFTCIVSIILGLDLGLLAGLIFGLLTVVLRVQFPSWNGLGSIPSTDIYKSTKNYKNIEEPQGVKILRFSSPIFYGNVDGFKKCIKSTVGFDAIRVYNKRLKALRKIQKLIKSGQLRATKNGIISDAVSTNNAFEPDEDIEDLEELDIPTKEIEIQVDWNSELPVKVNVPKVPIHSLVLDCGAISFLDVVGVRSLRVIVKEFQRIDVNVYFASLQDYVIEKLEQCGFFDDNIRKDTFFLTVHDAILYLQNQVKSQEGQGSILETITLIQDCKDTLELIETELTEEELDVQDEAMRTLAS
In words: Chaperone activity at recombinant human C-terminal FLAG-tagged pendrin P123S mutant expressed in HEK293 cells assessed as intracellular localization of mutant protein in plasma membrane at 10 mM incubated for 12 hrs followed by compound washout measured after 6 hrs by DAPI staining based immunofluorescence microscopic analysis. It is filed as cell-based. A digest of the protocol:
(§1)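 Stable P123S pendrin HEK293 cells (5 × 10^4/well) were exposed to compound or 0.1% DMSO for 12 h, washed with PBS, then kept in fresh medium for 0, 6 or 12 h. They were then anti-FLAG/DAPI immunostained and imaged by confocal microscopy to follow pendrin distribution at the plasma membrane. Triplicate experiments.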

The test system is the same in data set [3]. In words: Chaperone activity at recombinant human C-terminal FLAG-tagged pendrin P123S mutant expressed in HEK293 cells assessed as increase in fluorescence intensity ratio of plasma membrane to cytoplasm measured after 12 hrs by DAPI staining based immunofluorescence microscopic method. The class given is cell-based. A digest of the protocol: (§2)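 Stable HEK293 line expressing FLAG-tagged P123S pendrin, grown in 10% FBS-RPMI-1640, treated 12 h with compound or vehicle (0.1% DMSO) in 35 mm dishes. Cells were fixed in 4% paraformaldehyde, stained with anti-FLAG primary antibody, Alexa Fluor 546 secondary and DAPI, and imaged by confocal microscopy. Mean intensities of 20 regions ([…]) in plasma membrane and cytoplasm gave the M/C ratio; 6–9 cells averaged.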

For data set [4] the test system is unchanged. Briefly: Chaperone activity at recombinant human C-terminal FLAG-tagged pendrin P123S mutant expressed in HEK293 cells assessed as fluorescence intensity ratio of plasma membrane to cytoplasm at 10 mM measured after 12 hrs by DAPI staining based immunofluorescence microscopic method. It is filed as cell-based. A digest of the protocol: as §2
Data set [5] shares this test system. Briefly: Chaperone activity at recombinant human C-terminal FLAG-tagged pendrin P123S mutant expressed in HEK293 cells assessed as translocation of mutant protein from cytoplasm to plasma membrane at 1 to 10 mM measured after 12 hrs by DAPI staining based immunofluorescence microscopic analysis. It is filed as cell-based. The essentials: (§3)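 HEK293 cells stably expressing FLAG-tagged P123S pendrin were incubated 12 h with compound or 0.1% DMSO in dishes. WT-pendrin cells given vehicle served as reference. Cells were fixed in paraformaldehyde, blocked in 1% BSA, stained with anti-FLAG/Alexa Fluor 546 secondary plus DAPI, and membrane versus cytoplasmic localization was judged by confocal imaging.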

For data set [6] the test system is unchanged. Briefly: Chaperone activity at recombinant human C-terminal FLAG-tagged pendrin P123S mutant expressed in HEK293 cells assessed as increase in localization of protein mutant in plasma membrane at 1 to 30 mM after 12 hrs by DAPI staining based immunofluorescence microscopic analysis. The class given is cell-based. A digest of the protocol: (§4)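 Stable P123S pendrin HEK293 cells were screened in 96-well plates after 12 h exposure to compound or 0.1% DMSO. WT cells with vehicle served as positive control. Cells were anti-FLAG/DAPI immunostained, and about 100 cells per field across 100 fields were imaged by automated high-content analysis. The read-out was cytoplasmic fluorescence intensity in a 5-pixel band 2–7 pixels inside the cell outline.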

For data set [7] the test system is unchanged. Briefly: Chaperone activity at recombinant human C-terminal FLAG-tagged pendrin P123S mutant expressed in HEK293 cells assessed as translocation of mutant protein from cytoplasm to plasma membrane at 3 mM measured after 12 hrs by DAPI staining based immunofluorescence microscopic analysis. The class given is cell-based. The essentials:
as §3

Data set [8] shares this test system. Briefly: Chaperone activity at recombinant human C-terminal FLAG-tagged pendrin P123S mutant expressed in HEK293 cells assessed as intracellular localization of mutant protein in plasma membrane at 10 mM incubated for 12 hrs followed by compound washout measured after 12 hrs by DAPI staining based immunofluorescence microscopic analysis. The class given is cell-based. The essentials: as §1

For data set [9], the system named is HEK293. In words: Induction of HEK293 cell aggregation measured after 12 hrs by DAPI staining based immunofluorescence microscopic method. The following applies: human, hek293, 12 h. A digest of the protocol: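 Stable P123S pendrin HEK293 cells were incubated with compound for 12 h in 35 mm dishes, then immunostained with anti-FLAG and DAPI. Cell aggregation was observed under a fluorescence microscope.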

Data set [10] concerns HEK293. Briefly: Cytotoxicity against HEK293 cells harboring pendrin P123S mutant assessed as decrease in cell viability at 15 mM after 72 hrs by MTT assay. It is filed as cell-based. The following applies: human, hek293, 72 h, 15000 µM.
Data set [11] relates to T1, Pendrin (Homo sapiens), O43511 [P123S]. In words: Chaperone activity at recombinant human C-terminal FLAG-tagged pendrin P123S mutant expressed in HEK293 cells assessed as intracellular localization of mutant protein in plasma membrane at 0.1 mM incubated for 12 hrs followed by compound washout measured after 6 hrs by DAPI staining based immunofluorescence microscopic analysis. It is filed as cell-based. A digest of the protocol:
as §1

Data set [12] shares this test system. In words: Chaperone activity at recombinant human C-terminal FLAG-tagged pendrin P123S mutant expressed in HEK293 cells assessed as increase in localization of protein mutant in plasma membrane at 0.03 to 1 mM after 12 hrs by DAPI staining based immunofluorescence microscopic analysis. The class given is cell-based. A digest of the protocol: as §4
Data set [13] has the same test system. In words: Chaperone activity at recombinant human C-terminal FLAG-tagged pendrin P123S mutant expressed in HEK293 cells assessed as translocation of mutant protein from cytoplasm to plasma membrane at 0.1 mM measured after 12 hrs by DAPI staining based immunofluorescence microscopic analysis. The class given is cell-based. A digest of the protocol:
as §3

Data set [14] shares this test system. In words: Potency index, ratio of compound effect to salicylate effect for chaperone activity at recombinant human C-terminal FLAG-tagged pendrin P123S mutant expressed in HEK293 cells assessed as translocation of mutant protein from cytoplasm to plasma membrane. The class given is cell-based.
Data set [15] shares this test system. In words: Chaperone activity at recombinant human C-terminal FLAG-tagged pendrin P123S mutant expressed in HEK293 cells assessed as fluorescence intensity ratio of plasma membrane to cytoplasm at 0.3 mM measured after 12 hrs by DAPI staining based immunofluorescence microscopic method. The class given is cell-based. A digest of the protocol: as §2
For data set [16] the test system is unchanged. In words: Chaperone activity at recombinant human C-terminal FLAG-tagged pendrin P123S mutant expressed in HEK293 cells assessed as fluorescence intensity ratio of plasma membrane to cytoplasm at 0.1 mM measured after 12 hrs by DAPI staining based immunofluorescence microscopic method. The class given is cell-based. The essentials:
as §2

For data set [17] the test system is unchanged. Briefly: Chaperone activity at recombinant human C-terminal FLAG-tagged pendrin P123S mutant expressed in HEK293 cells assessed as intracellular localization of mutant protein in plasma membrane at 0.1 mM incubated for 12 hrs followed by compound washout measured after 12 hrs by DAPI staining based immunofluorescence microscopic analysis. It is filed as cell-based. The essentials: as §1

On to `Cc1ccc(O)c(C(=O)O)c1`, for which, in data set [1], the pIC50 was 2.01. The result in [2] and in [5] was Active. In addition, the Activity entry in [3] was “Dose-dependent effect”. For the same molecule, the Ratio in data set [4] is 1.7.
`O=C(O)c1cc([N+](=O)[O-])ccc1O` showed a pIC50 in data set [1] of 2.28. The result in [2], in data set [6], in data set [7] and in data set [8] was Active. In addition, in data set [3], the Activity result was “Dose-dependent effect”. Further, the Ratio in [4] turned out to be 1.3.
For the molecule `O=C(O)Cc1ccccc1O`, the pIC50 in [1] is 1.92. Besides, the result in data set [6] was Active.
For `CC(O)CC(=O)O` (stereo unspecified) the same measures were less than 1.82 and “Active”.
`O=C(O)c1ccc([N+](=O)[O-])cc1O`: in [1], the pIC50 was 1.90. Also, in data set [6], the result was Active. The Activity entry in data set [9] is reported as “Toxic”.
The molecule `Nc1cccc(CO)c1` had a pIC50 in data set [1] of less than 1.82. The Activity in data set [10] was 46.7%.
The molecule `OCCc1ccccc1O` showed a pIC50 in data set [1] of less than 1.82. Further, the Activity in [10] is recorded as 38.3%; in data set [9], “Toxic”. For the same molecule, in [6], the outcome was Active.
In the case of `Nc1ccc(CO)cc1`, the pIC50 in data set [1] was 1.90.
As for `OB(O)c1ccccc1O`, the pIC50 in data set [1] was less than 1.82. Besides, the Activity in [10] is 22.3%; in data set [9], “Toxic”. For the same molecule, the outcome in [6] was Active.
As for `Nc1ccccc1CCO`, in [1], the pIC50 is less than 1.82. The Activity in [10] stood at 35.8%. Besides, the result in [6] was inactive.
On to `O=C(O)c1c(O)cccc1O`, for which the pIC50 in data set [1] is 1.97. Besides, in [6], the outcome was inactive.
`O=C(O)c1cccc(O)c1O` [2,3-DIHYDROXYBENZOIC ACID]: the pIC50 in [1] was less than 1.82. The Activity in data set [10] is recorded as 47.4%. In addition, in [6], the result was inactive.
For `Nc1ccccc1C(=O)O` [ANTHRANILIC ACID] the same measures were less than 1.82, 46.9% and “inactive”.
`CC(=O)Oc1ccccc1C(=O)O` [ASPIRIN] had a pIC50 in data set [1] of 1.99. For the same molecule, in [6], the outcome was inactive.
The molecule `O=C(O)c1cc(O)ccc1O` [GENTISIC ACID] gave a pIC50 in [1] of less than 1.82. Moreover, in [10], the Activity is 46.8%. Besides, in [6], the outcome was inactive.
In the case of `Nc1ccccc1CO` [ISATOIC ANHYDRIDE], the outcome in data set [11], in data set [12], in data set [13] and in data set [17] was Active. Moreover, the Ratio came out at 100 in data set [14], 1.8 in data set [15] and 0.9 in data set [16]. The Activity result in data set [3] was “Dose-dependent effect”.
`O=C(O)CC(=O)O` [MALONIC ACID] gave a pIC50 in data set [1] of 2.01.
For the molecule `Nc1ccc(O)c(C(=O)O)c1` [MESALAMINE], the pIC50 in data set [1] is less than 1.82. Also, the Activity in data set [10] came out at 35.5%. Also, the result in [6] was inactive.
For `O=C(O)c1ccc(O)c(O)c1` [PROTOCATECHUIC ACID], in that order: less than 1.82, 37% and “inactive”.
For `OCc1ccccc1O` [SALICYL ALCOHOL], in that order: less than 1.82, 25.3% and “inactive”.
`O=C(O)c1ccccc1O` [SALICYLIC ACID] gave a pIC50 in [1] of less than 1.82. Besides, the Activity in [10] is 4.2%; in data set [3], “Dose-dependent effect”. Further, the result in data set [2] was inactive. For the same molecule, the Ratio in data set [4] came out at 1.
Take `O=C(O)c1ccccc1S` [THIOSALICYLIC ACID]: in [1], the pIC50 is 1.90. Besides, the outcome in [6] was inactive.
